Like-named read-outs stand apart in the source and are kept apart here. Ends that are not written are not given here. * marks the point of attachment. Biotin = O=C1N[C@H]2[C@H](CS[C@H]2CCCCC(=O)*)N1
Experiments:
[1] = test system: 3C3 mouse NK T cell hybridoma; assay: Competition for α-GalCer presentation by plate-bound hCD1d; assay type: cell-based; settings: data not shown
Outline: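 Gangliosides dissolved in PBS were added to soluble insect-cell-derived hCD1d before α-GalCer. The mixture was coated onto plates 2 h at 37°C and washed five times in PBS. 3C3 hybridoma cells (5 × 10⁴/well) were cultured 16 h, and IL-2 was measured by ELISA.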

[2] = test system: 3C3 mouse NK T cell hybridoma; assay: Competition for α-GalCer presentation by plate-bound mCD1 to 3C3 hybridoma; assay type: cell-based; settings: 1 μg/well mCD1 preincubated with 25 ng/well α-GalCer
hCD1d [3] = biological target: T1, hCD1d (Homo sapiens, UniProt P15813); assay type: binding; settings: competitor preincubated with protein in solution
mCD1 [4] = biological target: T2, mCD1 (Mus musculus, UniProt P11609); assay type: binding; settings: competitor preincubated with protein in solution
NK T cells = settings: cited from earlier work
mCD1 [5] = biological target: T2, mCD1; assay: SPR competition: mCD1 binding to biotin-P99 chip; settings: mCD1 1.8–2 μM
[6] = test system: Vα14+ mouse NK T cell hybridomas N38-2H4 and DN3A4-1.4; assay: Recognition of antigen on immobilized mCD1 by Vβ7; assay type: cell-based; settings: data not shown
DN3A4-1.2 NK T hybridoma = assay: Stimulation of 1.2 hybridoma by plates coated with soluble CD1d, IL-2 release; assay type: cell-based, mouse; settings: 50 ng/well α-GalCer
Outline: (§1)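 Plates were coated 2 h at 37°C with 1 µg/well soluble mCD1 or hCD1d (insect-cell-derived), either alone or premixed in PBS with 50 ng/well α-GalCer. After five PBS washes, 5 × 10⁴ hybridoma cells/well were added. IL-2 was quantified after 16 h by sandwich ELISA against a recombinant IL-2 standard (detection limit 0.1 U/ml). Representative of five experiments.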

mCD1 [7] = biological target: T2, mCD1; assay: SPR; assay type: binding
[8] = test system: 3C3 mouse NK T cell hybridoma; assay: Antigen presentation by plate-bound hCD1d to 3C3 hybridoma, IL-2 release ELISA; assay type: cell-based; settings: 1 μg/well plate-bound hCD1d preincubated with 100 ng lipid
Outline: (§2)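 Soluble CD1d–β2m heterodimers came from stably cotransfected Drosophila SC2 cells induced 3 d with 0.7 mM CuSO₄, purified on Ni-NTA then Mono Q. Plates were coated 2 h at 37°C with 1 µg/well protein premixed with lipid in PBS. Controls were protein with DMSO (0.25–1% final) or lipid alone. After five PBS washes, 5 × 10⁴ 3C3 cells/well were added; IL-2 was measured by ELISA after 16 h.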

N38-2C12 NK T hybridoma = assay: Stimulation of 2C12 hybridoma by plates coated with soluble CD1d, IL-2 release; assay type: cell-based, mouse; settings: 50 ng/well α-GalCer
Outline: as §1

[9] = test system: 3C3 mouse NK T cell hybridoma; assay: Antigen presentation by plate-bound mCD1 to 3C3 hybridoma, IL-2 release ELISA; assay type: cell-based; settings: 1 μg/well plate-bound mCD1 preincubated with 100 ng lipid
Outline: as §2

[10] = test system: 3C3 mouse NK T cell hybridoma; assay type: cell-based; settings: mCD1+ A20 cells pulsed with 100 ng/ml lipid; 16 h
[11] = Solubility in aqueous solution; assay type: physicochemical; settings: must be dissolved in DMSO-containing solutions
mCD1-restricted CTLs = settings: cited from earlier work
hCD1d [12] = biological target: T1, hCD1d; assay: SPR; assay type: binding
[13] = biological target: T3, soluble mCD1–mβ2m heterodimer (mouse, UniProt P11609 22-305; P01887 21-119); assay: SPR
T3 sequence (looked up) 1: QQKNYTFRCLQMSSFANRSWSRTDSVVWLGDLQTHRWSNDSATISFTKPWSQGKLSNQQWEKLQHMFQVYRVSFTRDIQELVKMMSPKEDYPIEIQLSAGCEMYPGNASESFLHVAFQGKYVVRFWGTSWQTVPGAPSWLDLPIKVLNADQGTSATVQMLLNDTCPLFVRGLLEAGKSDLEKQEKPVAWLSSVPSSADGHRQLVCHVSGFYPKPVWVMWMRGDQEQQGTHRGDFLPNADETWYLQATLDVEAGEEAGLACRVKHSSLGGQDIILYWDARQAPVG
T3 sequence (looked up) 2: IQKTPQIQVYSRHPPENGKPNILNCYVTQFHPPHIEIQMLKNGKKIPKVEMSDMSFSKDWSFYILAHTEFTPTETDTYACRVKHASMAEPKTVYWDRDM

## GD1a
[1]
  inhibition of α-GalCer presentation: could inhibit
[2]
  inhibition of α-GalCer presentation: could inhibit
hCD1d [3]
  inhibition of hCD1d binding to biotin–α-GalCer or biotin–β-GalCer chip: could inhibit
mCD1 [4]
  inhibition of mCD1 binding to biotin–α-GalCer or biotin–β-GalCer chip: could inhibit

## YEHDFHHIREWGNHWKNCLAVM [P99]
NK T cells
  prevention of α-GalCer recognition by NK T cells: neither P99 nor an ovalbumin peptide could prevent
mCD1 [5]
  inhibition of mCD1 binding to immobilized biotin-P99: inhibited by increasing concentrations
mCD1 [4]
  inhibition of mCD1 binding to biotin–α-GalCer or biotin–β-GalCer chip: does not affect

## CC(=O)N[C@H]1[C@H](O[C@H]2[C@@H](O)[C@@H](CO)O[C@@H](O[C@@H]([C@H](O)[C@@H](O)C=O)[C@H](O)CO)[C@@H]2O)O[C@H](CO[C@]2(C(=O)O)C[C@H](O)[C@@H](NC(C)=O)[C@H]([C@H](O)[C@H](O)CO)O2)[C@@H](O)[C@@H]1O[C@@H]1O[C@H](CO)[C@H](O)[C@H](O[C@]2(C(=O)O)C[C@H](O)[C@@H](NC(C)=O)[C@H]([C@H](O)[C@H](O)CO)O2)[C@H]1O [disialyllacto-N-tetraose, α-Neu5Ac-[2→3]-β-Gal-[1→3]-(α-Neu5Ac-[2→6])-β-GlcNac-[1→3]-β-Gal-[1→4]-Glc]
[2]
  inhibition of α-GalCer presentation: did not inhibit
[2]; listed as control hexasaccharide
  inhibition of α-GalCer presentation: has no effect

## CCCCCCCCCCCCCCCCCCCCCCCCCC(=O)N[C@@H](CO[C@H]1O[C@H](CO)[C@H](O)[C@H](O)[C@H]1O)[C@H](O)[C@H](O)CCCCCCCCCCCCCC [α-GalCer, α-galactosyl ceramide]
[6]
  recognition when presented by immobilized mCD1: could recognize
DN3A4-1.2 NK T hybridoma
  effect on response to plate-bound CD1d: can be enhanced
mCD1 [7]; read-out: k off (fast)
  koff: 0.1 s⁻¹
mCD1 [7]; read-out: k off (slow)
  koff: 0.004 s⁻¹
[8]
  presentation to 3C3 hybridoma (IL-2 release): could both present
N38-2C12 NK T hybridoma
  effect on response to plate-bound CD1d: can be enhanced
[9]
  presentation to 3C3 hybridoma (IL-2 release): could both present
[10]
  presentation to 3C3 hybridoma (IL-2 release): can present
[11]
  solubility: much less soluble than the gangliosides
mCD1-restricted CTLs
  effect on ovalbumin peptide recognition: did not affect
hCD1d [12]; read-out: k off (fast)
  koff: 0.08 s⁻¹
hCD1d [12]; read-out: k off (slow)
  koff: 0.004 s⁻¹

B1: NH2 terminus biotinylated P99 peptide (peptide)
peptide: Biotin-YEHDFHHIREWGNHWKNCLAVM
[13]
  koff: 0.005 to 0.008 s⁻¹

— paper PMC2195664 (The Journal of Experimental Medicine, 1999)
